Screens as filed in PubChem.
Hits are enriched below; roughly 6.7% of the tested compounds scored in any of these assays.
Beta cell apopt: beta cell apoptosis inhibition; INS-1E cytokine-induced death, ATP luminescence, 48 h; percent of positive-control rescue, neutral wells zero; protection from apoptosis, % (test concentration not listed); 300,000 tested, 0.8% active; AID 435005;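 active means Every replicate reaches about 75%, or at least half do and their mean reaches it too, limit read from the data; inconclusive means At least half of replicates reach the limit but their mean does not; inactive means Under half of replicates reach the limit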;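 further: higher means more ATP so stronger rescue from cytokine killing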
CHOP inh: inhibitors of CHOP induction in ER stress response; CHO-K1 CHOP-promoter luciferase, tunicamycin-induced, 15-18 h; inhibition, % at 10 µM; 220,000 tested, 3.8% active; AID 2732;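 active means compounds that reduced the stress-induced luciferase reporter signal by more than about 70% of percent inhibition, limit read from the data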
CSC inhib: cancer stem cell inhibition; cancer stem cell-like cells viability, luminescence; inhibition, % at 7.5 µM; 300,000 tested, 1.1% active; AID 2717; in the data active means inhibition above about 75%; inconclusive means no clear call, values can overlap the other calls; tested in HMLE shEcad cells
T cruzi inh: blocks replication of Trypanosoma cruzi; T. cruzi beta-gal in NIH3T3, luminescence, 90 h; inhibition, % (no concentration beside the values); 300,000 tested, 1.4% active; AID 1885;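 active means mean inhibition across valid replicates above about 55%, limit read from the data; inconclusive means mean below that limit but half or more replicates reach it; inactive means mean below it, under half of replicates reach it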;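 further: signal also drops with host cell toxicity which is not excluded here; higher percent means less beta-gal luminescence so fewer parasites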
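System: mouse NIH/3T3 fibroblasts infected with β-gal-expressing T. cruzi Tulahuen C4 / Input: NIH/3T3 cells, 5,000 per well / Buffer or medium: Low-serum DMEM with 2% FBS / Probe or stimulus: 5000 reporter trypomastigotes per well / Schedule: ≥90 h infection period, 3 h prior cell attachment / Measured by: GalScreen luminescence, 60 min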
PREPL inh: inhibitors of human prolyl oligopeptidase-like enzyme PREPL; 320,000 tested, 0.68% active; recombinant PREPL, fluorescence polarization activity-based probe; inhibition, % at 5.96 µM; AID 2751
Target sequence (Q4J6C6 whole entry, looked up): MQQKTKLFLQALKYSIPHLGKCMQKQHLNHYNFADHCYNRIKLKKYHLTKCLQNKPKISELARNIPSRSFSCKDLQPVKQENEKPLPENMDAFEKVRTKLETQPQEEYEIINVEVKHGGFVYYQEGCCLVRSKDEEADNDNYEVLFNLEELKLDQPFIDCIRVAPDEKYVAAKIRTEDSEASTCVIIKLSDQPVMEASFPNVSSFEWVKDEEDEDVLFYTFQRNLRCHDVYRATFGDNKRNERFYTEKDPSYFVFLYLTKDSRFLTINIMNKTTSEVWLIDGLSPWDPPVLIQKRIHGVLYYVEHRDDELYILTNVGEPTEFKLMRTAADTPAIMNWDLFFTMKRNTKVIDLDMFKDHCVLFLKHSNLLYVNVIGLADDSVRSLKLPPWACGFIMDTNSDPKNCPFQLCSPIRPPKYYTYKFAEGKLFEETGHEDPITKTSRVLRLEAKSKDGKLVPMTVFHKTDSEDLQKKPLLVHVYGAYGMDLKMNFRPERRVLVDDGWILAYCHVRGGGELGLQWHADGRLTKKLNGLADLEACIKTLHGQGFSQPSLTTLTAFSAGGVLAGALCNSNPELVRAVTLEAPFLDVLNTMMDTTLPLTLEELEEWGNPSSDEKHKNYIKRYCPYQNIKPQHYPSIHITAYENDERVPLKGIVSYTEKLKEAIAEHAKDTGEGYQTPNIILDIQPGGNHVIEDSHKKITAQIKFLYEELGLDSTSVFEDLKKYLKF
NR3A LBD binder: modulates the human NR3A ligand-binding domain; NR3A LBD differential scanning fluorimetry, Tm shift; 0% = protein alone, 100% = glycine-bound protein; Tm shift relative to glycine control, % at 25 µM; 340,000 tested, 2.5% active; AID 1259313;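 active means melting temperature shift of at least 10% of the positive control shift, at one fixed dose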
PREPL inh cf: confirmation of human PREPL enzyme inhibitors. shares compounds with PREPL inh. recombinant PREPL, fluorescence polarization activity probe. inhibition, % at 5.96 µM. 2,000 tested, 67% active
Of the large screens only hits and unclear results are named; the others gave an inactive call (follow-up assays come after a bar, where shown). Unless noted, no stated cut-off is given here; in the data, active means inhibition above about 43%; inactive means the rest.

Nc1c(C(=O)NC2CCCC2)c2nc3ccccc3nc2n1N	CHOP inh 74, PREPL inh 44 (no result: Beta cell apopt) | PREPL inh cf inactive
Cc1cc(SCC(=O)NCCCN2CCCC2=O)nc2ccccc12	none (no result: CHOP inh, T cruzi inh)
CCCOc1ccccc1-n1sc2c(c1=S)-c1cc(OC)cc3c1N(C(=O)C3=O)C2(C)C	CSC inhib inconclusive, PREPL inh 52 | PREPL inh cf 57
CN(C)CCc1cc2c(c3c1ccc1ccccc13)OCO2	PREPL inh 68 (no result: CHOP inh) | PREPL inh cf 59
Cc1ccc2nc(NC(=O)Cc3cccs3)sc2c1	none
COc1ccc(C2=CCN3CCCCC3C2)c(-c2ccc(OC)c(OC)c2)c1 (centres undefined)	PREPL inh 47 (no result: CHOP inh, CSC inhib, T cruzi inh) | PREPL inh cf inactive
Oc1ccccc1CNc1cccc2cccnc12	PREPL inh 45 | PREPL inh cf inactive
COC(=O)CCC(=O)OC1(C)C(=O)C2=CN(C3CCCC3)C(c3ccc(OC)cc3)=CC2=C(Br)C1=O (centres undefined)	PREPL inh 54 | PREPL inh cf inactive
S=c1[nH]nc(-c2cccc(Cl)c2)n1/N=C/c1ccc(-c2ccccc2Br)o1	none
CCOc1ccc2c(c1)C(N(CCN1CCOCC1)C(=O)Nc1ccccc1)CC(C)(C)O2 (centres undefined)	none (no result: Beta cell apopt, CSC inhib)
COc1ccc(C(=O)Nc2cccc(NC(=O)c3cccs3)c2)cc1OC	none (no result: CHOP inh)
COc1ccc(S(=O)(=O)Nc2ccc3c(c2)C(=O)N([C@H](C)CO)C[C@H](C)[C@@H](CN(C)C(=O)Nc2ccc(C(F)(F)F)cc2)O3)cc1	PREPL inh 44.7 (no result: CHOP inh, CSC inhib, T cruzi inh) | PREPL inh cf inactive
Cc1nc(N2CCCCCC2)c2ccccc2n1	none (no result: CHOP inh)
C=CCn1c(NS(=O)(=O)c2ccccc2)c(S(=O)(=O)c2ccc(C)cc2)c2nc3ccccc3nc21	PREPL inh 47, NR3A LBD binder 11 | PREPL inh cf inactive
COC(=O)c1ccccc1-c1c2ccc(=N)cc-2oc2cc(N)ccc12	Beta cell apopt 99, PREPL inh 151 (no result: CHOP inh, CSC inhib, T cruzi inh) | PREPL inh cf 151
O=[N+]([O-])c1ccc(N2CCN(c3cccc(Cl)c3)CC2)cn1	PREPL inh 47 (no result: CHOP inh, CSC inhib) | PREPL inh cf inactive
CN(C)c1ccc(NC(=O)c2ccc(COc3cccc(Cl)c3)o2)cc1	PREPL inh 58 | PREPL inh cf 47
COCc1c(C(=O)OCc2nnc(-c3ccc([N+](=O)[O-])cc3)o2)oc2ccccc12	PREPL inh 43 (no result: CHOP inh, CSC inhib, T cruzi inh) | PREPL inh cf inactive
O=C(O)CCCn1c(O)c(C=C2N=c3ccccc3=N2)sc1=S	none
O=C(CCCOc1ccc(Br)cc1)Nc1ccc(S(=O)(=O)N2CCOCC2)cc1	none (no result: CHOP inh, NR3A LBD binder)
COC(=O)c1ccccc1-c1ccc(/C=N/NC(=O)c2cc3ccccc3o2)o1	none (no result: CSC inhib)
COc1ccc2c(/C=N/Nc3ccc(C(=O)O)cc3)c[nH]c2c1	PREPL inh 56.3 (no result: CHOP inh) | PREPL inh cf inactive
Cc1ccc(NC2=CC(=O)C(=O)c3ccccc32)c(C)c1	Beta cell apopt 101.5, PREPL inh 47.0 (no result: CHOP inh, CSC inhib, T cruzi inh) | PREPL inh cf inactive
C#CCOCCOCCOCCNc1nc(N2CCN(C(=O)[C@H](Cc3cc4ccccc4[nH]3)n3cc([C@@H](N)C(C)CC)nn3)CC2)nc(N2CCN(C(=O)[C@H](CCCCN)n3cc([C@@H](N)CC(C)C)nn3)CC2)n1 (some centres undefined)	PREPL inh 46 | PREPL inh cf 50
Cc1ccc(CNC(=O)CCc2ccc(S(=O)(=O)NC3CCCCC3)cc2)cc1	none
CC(C)OC(=O)c1cc2c(ccn2-c2ccc(F)cc2)n1CC(=O)N1CCN(C(=O)c2ccco2)CC1	PREPL inh 47.3 | PREPL inh cf 48.1
Cc1c(C(=O)N2CCN(Cc3ccc4c(c3)OCO4)CC2)sc2ncnc(N3CCN(c4ccccc4)CC3)c12	PREPL inh 45 (no result: CHOP inh) | PREPL inh cf 48
C[C@H](CO)N1C[C@H](C)[C@@H](CN(C)S(=O)(=O)c2ccc(F)cc2)Oc2ccc(NC(=O)Nc3ccc4c(c3)OCO4)cc2C1=O	PREPL inh 45.2 (no result: Beta cell apopt, CHOP inh, CSC inhib, T cruzi inh) | PREPL inh cf 47.8
CCc1nnc(NC(=O)c2cc(-c3ccccc3)nn2-c2ccccc2)s1	none
CCCCOCCCNC(=O)N[C@H](C(=O)OC)C(C)CC (some centres undefined)	none (no result: Beta cell apopt)
Cc1ccc(C)c(SCC(=O)NCC(c2ccco2)N2CCCCC2)c1 (centres undefined)	none (no result: CHOP inh)
CCCCOC(=O)C[N+](C)(C)CCOC1CC2CCC1(C)C2(C)C (centres undefined)	none
CC(SCc1ccccc1)C(=O)Nc1ccc(F)cc1 (centres undefined)	none
COc1cccc(OC)c1C(=O)Nc1ccc2nc(C)c(C)nc2c1	none (no result: CHOP inh)
CC12CCC=CC1=C(C=O)C1C2CCC2(C)C(O)CCC12 (centres undefined)	none (no result: Beta cell apopt, CHOP inh, CSC inhib, T cruzi inh, PREPL inh)
O=C(O)/C=C\C(=O)Nc1ccc(N2CCN(c3ccc(Cl)cc3)CC2)cc1	PREPL inh 48 | PREPL inh cf inactive
Cc1c(C(=O)N2CCN(Cc3ccc4c(c3)OCO4)CC2)sc2ncnc(N3CCN(c4ccccc4F)CC3)c12	T cruzi inh 64, PREPL inh 48 (no result: CHOP inh) | PREPL inh cf 44
COC(=O)CCCC1=CC2=CC(=O)C(C)(OC(=O)c3cccs3)C(=O)C2=CN1CCc1c[nH]c2ccccc12 (centres undefined)	PREPL inh 45 | PREPL inh cf inactive
CCOC(=O)C1C(=O)NC(N2CCc3ccccc32)=NC1c1ccccc1 (centres undefined)	PREPL inh 44 | PREPL inh cf inactive
Cn1cccc1Cc1nnc(SCC(=O)N2CCN(c3ccccc3)CC2)n1-c1ccc(F)cc1	PREPL inh 49 | PREPL inh cf inactive
CCOC(CCNC(=O)c1cc(-c2cccs2)nc2ccccc12)OCC	none (no result: CHOP inh)
Cn1c(NC(=O)C[n+]2cc(-c3ccc(Cl)c(Cl)c3)n3c2CCC3)cc(=O)n(C)c1=O	PREPL inh 60 | PREPL inh cf 51
CC(=O)NC1=C(Nc2ccc(N(C)C)cc2)C(=O)c2ccccc2C1=O	PREPL inh 49 (no result: CHOP inh) | PREPL inh cf inactive
O=C(Nc1ccc(Cl)c(Cl)c1)NC1CCS(=O)(=O)C1 (centres undefined)	none (no result: CHOP inh)
Cc1ccc(NC(=O)CCCN2C(=O)/C(=C/C=C/c3ccccc3)SC2=S)cc1	none
Oc1ccc(C2=Nn3c(nnc3-c3ccco3)SC2)cc1O	PREPL inh 44 | PREPL inh cf inactive
Nn1c(SCC(=O)NC2CCS(=O)(=O)C2)nc2scc(-c3ccccc3)c2c1=O (centres undefined)	none (no result: CHOP inh, T cruzi inh)
O=C(c1cccnc1)N1CCN(Cc2ccc3ccccc3c2)CC1	PREPL inh 45 (no result: CHOP inh) | PREPL inh cf inactive
COc1ccc(-n2cccc2/C=C2\C(=N)N3N=C(C(C)C)SC3=NC2=O)cc1	none
